# OXTR potentiate = human OXTR potentiation; 0.061% of 320,000 active; P30559; AID 2445; activation, % at 3 µM; CHO-OTR cells, Fluo-8 calcium fluorescence, potentiator mode; 0% = oxytocin EC15, 100% = EC100;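 active means activation above that plate's cutoff, the mean activation of tested compounds plus 3 SD, cut at about 6.6% in these data, passing the limit was not always enough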;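 further: 100% uses oxytocin at 75 nM as the full agonist control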
# Target sequence (P30559 whole entry, looked up): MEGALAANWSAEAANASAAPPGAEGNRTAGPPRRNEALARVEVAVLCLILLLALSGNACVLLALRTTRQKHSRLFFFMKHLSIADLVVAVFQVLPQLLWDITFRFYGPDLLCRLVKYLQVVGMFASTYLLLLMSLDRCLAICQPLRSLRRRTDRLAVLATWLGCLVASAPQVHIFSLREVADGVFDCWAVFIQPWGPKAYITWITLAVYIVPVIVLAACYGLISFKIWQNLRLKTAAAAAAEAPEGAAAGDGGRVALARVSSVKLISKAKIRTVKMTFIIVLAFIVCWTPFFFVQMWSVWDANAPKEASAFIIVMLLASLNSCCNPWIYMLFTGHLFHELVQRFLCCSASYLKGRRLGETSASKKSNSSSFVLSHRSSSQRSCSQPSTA
#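 System: human OTR in CHO cells; Also added: sub-maximal oxytocin, roughly EC15; Timing: compound 6 min at room temperature before oxytocin, 100 s read; Technique: Fluo-8 intracellular calcium fluorescence, ex 470-495, em 515-575 nm; Controls: oxytocin EC15 low and EC100 high; Replication: singlicate.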
# TAAR1 antagonist = human TAAR1 antagonism; Q96RJ0; inhibition, % at 3 µM; 1.5% of 360,000 active; CHO RD-HGA16 TAAR1, Fluo-8 calcium fluorescence, antagonist; AID 624466;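 active means inhibition above a per-plate cutoff, the mean inhibition of test compounds on that plate plus 3 SD, cut at about 49% in these data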;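 further: 0% = DMSO plus EC80 beta-PEA response and 100% = DMSO alone without agonist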
# Target sequence (Q96RJ0 whole entry, looked up): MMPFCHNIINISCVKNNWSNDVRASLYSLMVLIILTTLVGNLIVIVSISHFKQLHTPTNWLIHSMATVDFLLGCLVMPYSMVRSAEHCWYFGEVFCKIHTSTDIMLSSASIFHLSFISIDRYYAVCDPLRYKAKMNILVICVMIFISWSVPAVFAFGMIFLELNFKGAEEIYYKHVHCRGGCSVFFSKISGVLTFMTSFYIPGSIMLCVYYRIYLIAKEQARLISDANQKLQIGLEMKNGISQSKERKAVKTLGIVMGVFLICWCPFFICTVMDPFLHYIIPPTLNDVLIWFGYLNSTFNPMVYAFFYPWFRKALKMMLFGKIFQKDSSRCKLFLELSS
#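 Assay system: RD-HGA16 CHO cells with stable hTAAR1 and Gα16 / Reagent: EC80 β-phenethylamine stimulus / Doses: 3 µM, single point / Timing: dye loading 75 min at 37 °C, then 30 min room temperature / Measured by: Fluo-8 intracellular calcium dye fluorescence, real-time kinetic reads / Controls: vehicle wells and EC80 agonist wells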
# OXTR agonist = activates the human oxytocin receptor; P30559; CHO-OTR cells, Fluo-8 calcium fluorescence; normalized: DMSO 0%, oxytocin 100%; activation, % at 3 µM; 0.32% of 320,000 active; AID 2435;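 active means activation above the mean of all tested compounds plus 3 SD, cutoff set per screening run, cut at about 20% in these data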;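 further: peak over basal fluorescence ratio from a 100 s FLIPR kinetic read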
# TAAR1 ag = agonists of human TAAR1; Q96RJ0; CHO RD-HGA16 TAAR1, Fluo-8 calcium fluorescence; vehicle wells 0%, saturating PEA agonist 100%; activation, % at 3 µM; 0.99% of 360,000 active;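 active means activation above the mean activation of all test compounds in the run plus 3 SD, cut at about 38% in these data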
#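 Test system: RD-HGA16 (CHO) cells co-expressing Gα16 and hTAAR1 / Benchmarks: DMSO vehicle as 0%, PEA at EC100 as 100% / Repeats: no replicates (n 1) / Measure: % activation from peak over basal fluorescence ratio, DMSO-to-PEA scaled / Timing: 17-24 h plating, Fluo-8 75 min 37 °C, 30 min RT / Technique: kinetic Fluo-8 calcium fluorescence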
# V1R ag counter = counter-screen for oxytocin receptor agonists: human V1a receptor agonists | CHO-V1R cells, Fluo-8 calcium fluorescence, agonist mode; 0% DMSO, 100% 3 nM vasopressin | activation, % at 3 µM | 0.25% of 320,000 active | AID 2797;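 active means activation above the mean activation of all tested compounds plus 3 SD, per screening run, cut at about 20% in these data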;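 further: signal is peak over basal fluorescence ratio across a 100 second FLIPR read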
# * = called active by the depositor; . = no result shown. A selection: hits, their analogues and other compounds. The true share with any hit is near 2.3%.
SMILES,OXTR potentiate,TAAR1 antagonist,OXTR agonist,TAAR1 ag,V1R ag counter
COc1ccc(/C=N/n2cncn2)cc1Cn1cc([N+](=O)[O-])cn1,-5.3,1.4,0.3,0.2,-1.0
COc1ccc(-c2csc(NC(=O)C3CCN(c4ncnc5sc(C)c(C)c45)CC3)n2)cc1OC,-7.8,50.2*,-0.1,1.8,-0.8
COc1ccc(C(=O)/C=C/Nc2ccc(S(=O)(=O)Nc3cccc(C(C)=O)c3)cc2)cc1,-11.1,56.1*,4.1,3.4,4.7
O=C(NCCCCc1ccccc1)c1cccc(NC(=O)C2CCC2)c1,.,12.6,.,5.2,.
CC(C)[C@H](NC(=O)c1ccc(Cl)c(Cl)c1)C(=O)N1CCC[C@H]1C(=O)NCc1ccccc1,.,-19.4,.,1.9,.
O=c1c2ccc([N+](=O)[O-])cc2ncn1CCOc1ccc(Cl)cc1,-4.4,63.5*,-1.1,20.8,0.3
COc1ccc(C2=NO[C@@H]3C(=O)N(c4ccc5c(c4)OCCO5)C(=O)[C@H]23)cc1OC,-0.8,0.8,6.3,14.1,4.2
CCN1C(=O)N/C(=C/c2ccc(C)o2)C1=O,-14.7,12.9,-0.2,4.6,-0.1
O=C(CN1C(=O)NC2(CCCC2)C1=O)Nc1cc(S(=O)(=O)N2CCCCC2)ccc1Cl,-6.9,6.2,0.9,-2.4,-0.1
CN1C=CC(=O)[C@@H](O)[C@H]1c1ccccc1Br,.,1.8,.,2.9,.
Cc1cc2nc3c(=O)[nH]c(=S)[nH]c3nc2cc1NC(=O)C(F)(F)F,-16.7,-3.5,55.0*,10.9,80.0*
Cc1c(Cl)cccc1NC(=O)CNC(=O)CCCc1nc2ccccc2c(=O)[nH]1,.,-37.6,.,-0.1,.
COc1cc(/C=C/C(=O)c2ccc3c(c2)OCO3)cc(Cl)c1O,-15.7,43.4,69.7*,56.4*,97.5*
CCCCCCN1CCN(C2CN(Cc3cn(Cc4ccc(C)cc4)nn3)S(=O)(=O)C2)CC1 (stereo not drawn),.,-25.7,.,-0.3,.
Cc1ccc(S(=O)(=O)NCc2ccccc2)cc1C(=O)NC1CCC(C)CC1 (stereo not drawn),-2.8,-18.6,-1.0,-1.3,3.5
COc1ccc(-c2csc(NC(=O)CN3C(=O)C4CC=CCC4C3=O)n2)cc1OC (stereo not drawn),-11.5,26.7,3.7,12.3,4.4
O=C(c1ccccc1)N1CCN(c2ncccn2)CC1,-10.4,-25.9,-0.8,1.9,0.7
NNC(=O)CNC(c1ccccc1)c1cc(Br)ccc1NC(=O)c1cccc(Cl)c1 (stereo not drawn),-4.2,21.2,-0.6,4.7,0.8
CC(=O)Nc1cc(-c2cccc(F)c2)cn2c(-c3ccc(F)cc3)cnc12,.,55.7*,.,4.7,.
COc1ccc([C@H]2C(C#N)=C([S-])N[C@](C)(O)[C@@H]2[n+]2ccccc2)cc1,.,1.2,.,9.8,.
COc1ccc(-c2csc(C(O)c3ccc(F)cc3)n2)cc1 (stereo not drawn),.,78.4*,.,61.7*,.
Cc1ccc(-n2ccc(=O)c(C(=O)Nc3ccc(S(=O)(=O)Nc4nccs4)cc3)n2)cc1,-3.8,-5.6,-0.7,2.9,2.0
COC(=O)c1c(C)oc2ccc(N(C(=O)c3ccncc3)S(=O)(=O)c3ccc4ccccc4c3)cc12,-1.3,49.9*,2.9,2.1,6.6
CCN1C[C@@H]2[C@@H]3C(=O)N(C)C(=O)[C@@H]3[C@](C)(C1=O)N2C(=O)c1ccc(Br)cc1,.,-1.2,.,7.1,.
COc1ccc(N2CCN(c3ncnc4c3[nH]c3ccccc34)CC2)cc1,-28.5,66.5*,13.6,15.0,10.3
SMILES,OXTR potentiate,TAAR1 antagonist,OXTR agonist,TAAR1 ag,V1R ag counter
O=C(COc1ccccc1)Nc1nc(-c2ccc(S(=O)(=O)N3CCOCC3)cc2)cs1,-12.3,55.4*,1.6,20.3,7.3
COc1cc2c(C)nc3c(c(C)nn3-c3ccccc3)c2cc1OC,-4.2,-19.6,1.7,0.1,0.1
O=C(CN1CCN(Cc2ccc3c(c2)OCO3)CC1)Nc1ccc(F)cc1,-7.1,-21.9,0.7,41.4*,1.1
CCn1ncc(C2=NOC(C(=O)Nc3cnn(C45CC6CC(CC(C6)C4)C5)c3)C2)c1C (stereo not drawn),-8.8,.,35.5*,.,25.2*
O=[N+]([O-])c1cccc(C2NCC(c3ccccc3Cl)c3c2[nH]c2ccccc32)c1 (stereo not drawn),-21.8,14.5,242.7*,14.1,345.3*
COc1cccc(S(=O)(=O)NCc2ccc(C(=O)Nc3cccc(Cl)c3)cc2)c1,-16.8,50.3*,4.2,9.1,4.9
O=C(NC(=S)NCC1CCCO1)c1ccc([N+](=O)[O-])cc1 (stereo not drawn),-10.8,1.0,-0.9,0.2,0.0
COc1ccc(/C=N/NS(=O)(=O)c2ccc(F)cc2)cc1COc1cc(F)ccc1[N+](=O)[O-],-15.3,-4.5,-2.7,1.5,0.5
CCN(CC)CCNC(=O)c1ccc(NC(=O)c2ccc(COc3ccccc3)cc2)cc1,.,52.1*,.,4.1,.
N#CC1=C(N)Oc2cc(O)c(Cl)cc2C1c1ccccc1F (stereo not drawn),-11.8,7.9,24.7*,16.9,18.2
COc1ccc(CCNC(=O)CCN2C(=O)[C@@H]3Cc4ccccc4CN3C2=O)cc1OC,-13.3,50.3*,4.9,15.9,4.0
O=C(Cc1ccccc1)N/N=C/C=C/c1ccccc1[N+](=O)[O-],-7.4,4.6,-2.0,0.8,7.5
CCOC(=O)C1=C(COC(=O)/C=C/c2ccc(Cl)cc2)NC(=O)NC1C (stereo not drawn),1.7,38.5,0.2,6.2,-0.3
CCOC(=O)C1=C(COC(=O)/C=C/c2ccc(OCC)c(OC)c2)NC(=O)NC1C (stereo not drawn),-12.9,9.7,-1.8,3.1,-0.8
CCN1C(=O)N/C(=C/c2ccc(Sc3ccc(C)cc3)o2)C1=O,-14.4,64.8*,-0.5,17.8,4.6
CC(C)(C)C(=O)Nc1ccc(C(=O)N/N=C/c2ccccc2OC(=O)c2ccccc2)cc1,-16.6,52.7*,0.0,16.2,1.4
CC(=O)c1c(C)[nH]c(C(=O)CSc2nnc(-c3ccccc3)o2)c1C,-15.7,56.4*,10.7,33.2,8.8
CC(C)(C)c1ccc(C(=O)Nc2cccc(-n3cnnn3)c2)cc1,-14.3,58.0*,-2.0,5.5,2.4
CCn1c(N2CCN(S(=O)(=O)c3ccc(Cl)cc3)CC2)nc2ccccc21,-9.2,72.4*,7.5,19.7,8.9
CCOc1ccc(CCNC(=O)c2cc3c(C)nccc3[nH]c2=O)cc1OCC,-10.0,51.2*,-1.6,12.7,1.6
COc1ccc(C(O)c2nc(-c3cc4ccccc4o3)cs2)cc1 (stereo not drawn),.,49.3*,.,31.5,.
CCOC(=O)[C@]12CCCC=C1N(Cc1ccccc1)C(=O)[C@H](CC(=O)N1CCCC1)C2,.,20.7,.,0.4,.
COc1ccc(C(C)(O)c2nc(-c3cccc(O)c3)cs2)cc1 (stereo not drawn),.,21.5,.,2.3,.
O=C(/C=C/c1ccccc1)c1cc(Br)ccc(=O)c1O,-17.1,54.1*,12.8,41.4*,1.7
COc1ccc(Nc2sc(C(=O)c3ccc(Cl)cc3)c(N)c2C(=O)Nc2ccccc2OC)cc1,-26.0,72.6*,47.2*,106.6*,40.3*

# Source: PubChem
